According to PMC6541390 (Biochemistry, 2010):
Values joined by “and” are separate entries in the source; they are usually repeats but may differ in a detail not shown here. Equal entries are not always repeated. Where two headings read alike, the source gives them in different places.

Key:
[1] = target: T1, Escherichia coli biotin synthase (BS) (Escherichia coli, UniProt P12996); assay: Screen for BS inhibition by products and product-related compounds; type: biochemical; settings: for inhibition of BS in the screen: inhibitor 500 μM alone, AdoMet 100 μM, BS 25 μM, 30 min, 37 °C
Summary of the method: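 Anaerobic: BS (25 μM) in 50 mM Tris-HCl, 100 mM KCl, 5 mM DTT, pH 8.0, reconstituted 5 min with Na2S and FeCl3 (200 μM each). Flavodoxin 25 μM, its NADP+ reductase 4 μM, NADPH 1 mM and DTB 50 μM added for 5 min, then AdoMet 100 μM and candidate (500 μM). 30 min, 37 °C; biotin, dAH, MDTB by HPLC; duplicates averaged, normalised to no-inhibitor sample.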

[2] = target: T1, Escherichia coli biotin synthase (BS); type: biochemical; settings: for Ki: BS 25 μM, 30 min, 37 °C
[3] = target: PFL activase (Escherichia coli, UniProt P0A9N4); settings: at 100 μM AdoMet; cited from earlier work
[4] = target: T1, Escherichia coli biotin synthase (BS); assay: Equilibrium UV/visible titration of AdoHcy binding to reconstituted BS
[5] = target: T2, E. coli MTAN (5′-methylthioadenosine/S-adenosyl-L-homocysteine nucleosidase) (Escherichia coli, UniProt P0AF12); settings: identical assay conditions; ref Lee et al. (32); cited from earlier work
[6] = tested on: E. coli cytosine 5-methyltransferase; settings: cited from earlier work
[7] = target: T1, Escherichia coli biotin synthase (BS); assay: Titration of BS active sites with AdoHcy in the activity assay; type: biochemical; settings: extrapolation of the initial linear part of the inhibition curve
[8] = target: rat catechol O-methyltransferase; settings: cited from earlier work
[9] = target: T1, Escherichia coli biotin synthase (BS); assay: Effect of MTA nucleosidase on BS activity in the presence of inhibitors; type: biochemical
[10] = cited from earlier work
[11] = target: T1, Escherichia coli biotin synthase (BS); assay: BS activity at varying AdoMet concentration, commercial versus pure AdoMet; type: biochemical; settings: enzymatically synthesized AdoMet, Michaelis-Menten fit; BS 25 μM
[12] = target: T1, Escherichia coli biotin synthase (BS); settings: read-out: Kd AdoMet; cited from earlier work
[13] = target: E. coli BS (Escherichia coli, UniProt P12996); settings: high AdoMet concentration, 3 h at 37 °C; cited from earlier work
[14] = target: T2, E. coli MTAN (5′-methylthioadenosine/S-adenosyl-L-homocysteine nucleosidase); assay: MTA/AdoHcy nucleosidase activity assay; type: biochemical
[15] = tested on: BS; settings: 30 μM dAH, 90 min assay; cited from earlier work
[16] = target: DNA methyltransferases; settings: binding cooperatively with DNA; cited from earlier work
[17] = Ki, inhibitor alone, competitive with AdoMet

T1 sequence (P12996 whole entry): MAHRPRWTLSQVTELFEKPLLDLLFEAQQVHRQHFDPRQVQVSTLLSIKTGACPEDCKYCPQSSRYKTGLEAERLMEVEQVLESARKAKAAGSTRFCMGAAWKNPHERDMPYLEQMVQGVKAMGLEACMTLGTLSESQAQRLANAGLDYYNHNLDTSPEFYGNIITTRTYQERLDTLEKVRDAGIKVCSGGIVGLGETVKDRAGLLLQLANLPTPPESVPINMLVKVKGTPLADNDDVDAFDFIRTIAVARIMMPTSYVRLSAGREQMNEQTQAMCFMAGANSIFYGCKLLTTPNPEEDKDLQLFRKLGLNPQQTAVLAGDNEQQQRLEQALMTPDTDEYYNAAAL
T2 sequence (P0AF12 whole entry): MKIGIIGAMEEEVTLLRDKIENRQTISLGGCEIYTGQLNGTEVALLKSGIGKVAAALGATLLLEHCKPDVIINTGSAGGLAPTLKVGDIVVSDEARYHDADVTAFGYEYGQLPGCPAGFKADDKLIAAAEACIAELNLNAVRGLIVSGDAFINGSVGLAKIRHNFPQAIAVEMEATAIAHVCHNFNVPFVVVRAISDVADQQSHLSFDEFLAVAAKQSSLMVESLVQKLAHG
E. coli BS, sequence (P12996 whole entry): as the sequence (P12996 whole entry) above
PFL activase, sequence (P0A9N4 2-246): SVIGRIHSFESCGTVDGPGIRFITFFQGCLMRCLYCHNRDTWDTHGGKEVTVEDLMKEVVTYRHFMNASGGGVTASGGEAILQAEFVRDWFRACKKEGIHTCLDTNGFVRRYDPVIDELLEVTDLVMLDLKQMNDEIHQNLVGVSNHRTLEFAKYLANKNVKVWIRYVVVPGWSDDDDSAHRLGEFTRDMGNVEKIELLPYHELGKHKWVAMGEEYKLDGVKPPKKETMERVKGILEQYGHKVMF

Compound: 5′-methylthioadenosine [MTA]
- inhibition of BS in the screen [1]: not an inhibitor

Compound: N=C1N[C@H]2[C@H](CS[C@H]2CCCCC(=O)O)N1 [iminobiotin]
- inhibition of BS in the screen [1]: neither biotin nor iminobiotin, the guanido analogue of biotin, is a significant inhibitor

Compound: CSCC[C@H](N)C(=O)O [methionine]
- Ki [2, 17]: 100 µM
- inhibition of BS in the screen [1]: inhibitors

Compound: Nc1ncnc2c1ncn2[C@@H]1O[C@H](CSCC[C@H](N)C(=O)O)[C@@H](O)[C@H]1O [AdoHcy, S-adenosyl-L-homocysteine]
- IC50 [3]: ~20 µM
- Kd [4]: 0.54 ± 0.15 µM
- AdoHcy binding sites per BS dimer ([4]; equilibrium titration, BS 50 μM): 1.5 sites per dimer
- koff ([4]; read-out: koff, inhibitor dissociation): ≥ 10 s⁻¹
- kcat [5]: 2.6 s⁻¹
- Ki [6]: 14 µM
- AdoHcy equivalents (sites) per BS dimer for complete inhibition [7]: 0.85 equiv per dimer
- Ki [8]: 50 µM
- Ki ([2]; Ki AdoHcy, fit to eq 1 with a, b, c = 1 and d = 0, AdoMet 100-500 μM): ≤ 0.65 µM and 0.4 to 1.2 µM and < 0.65 µM and 0.65 µM
- BS activity on addition of MTAN ([9]; MTAN 200 nM): only partially restored
- decrease of BS activity ([9]; inhibitor 50 μM (each), without MTAN, BS 25 μM, 37 °C): ~ 95%
- inhibition of BS in the screen [1]: no detectable biotin produced
- level of MDTB intermediate relative to control ([1]; inhibitor 500 μM, 30 min assay): less MDTB than the control sample

Compound: C[S+](CC[C@H](N)C(=O)[O-])C[C@H]1O[C@@H](n2cnc3c(N)ncnc32)[C@H](O)[C@@H]1O (stereo partly drawn) [AdoMet, S-adenosyl-L-methionine]
- t½ of spontaneous racemization at the sulfonium center ([10]; 37 °C): 107 h
- t½ of spontaneous degradation to MTA ([10]; physiological conditions): 42 h
- Vmax [11]: 0.52 µM/min
- Kd [12]: 2.3 µM

Compound: NC(CCS)C(=O)O (centres unmarked) [Homocysteine]
- inhibition of BS in the screen [1]: not an inhibitor

Compound: C[C@H]1O[C@@H](n2cnc3c(N)ncnc32)[C@H](O)[C@@H]1O [dAH, 5′-deoxyadenosine]
- IC50 [13]: ~400 µM
- turnover rate (kcat) faster than with AdoHcy [14]: 2 fold
- turnover rate (kcat) faster than with MTA [14]: 1.7 fold
- weaker affinity (Km) for MTA nucleosidase as compared to MTA [14]: 5.8 fold
- kcat ([14]; MTAN 12 nM, 50 mM sodium phosphate pH 7.5): 5.1 s⁻¹
- Ki [2, 17]: 20 µM
- enhancement of dAH inhibition by cooperative binding with methionine ([2]; excess methionine): 3 fold
- inhibition of biotin production [15]: ~ 90%
- inhibition of BS in the screen [1]: inhibitors
- concentration of MDTB intermediate relative to the control sample ([1]; inhibitor 500 μM, 30 min assay): 3–4 times

Compound: O=C(O)CCCC[C@@H]1SC[C@@H]2NC(=O)N[C@@H]21 [biotin]
- inhibition of BS in the screen [1]: neither biotin nor iminobiotin, the guanido analogue of biotin, is a significant inhibitor

Compound: C[S+](CC[C@H](N)C(=O)[O-])C[C@H]1O[C@@H](n2cnc3c(N)ncnc32)[C@H](O)[C@@H]1O (stereo partly drawn) [(R,S)-AdoMet]
- decrease of biotin production ([1]; heat-racemized AdoMet, 55 μM (R,S)-AdoMet and 100 μM (S,S)-AdoMet): ~15%

Compound: Nc1ncnc2c1ncn2[C@@H]1O[C@H](C[C@@H](N)CC[C@H](N)C(=O)O)[C@@H](O)[C@H]1O [sinefungin]
- Ki [16]: ~0.01 µM
- Ki [2, 17]: 40 to 140 µM and 75 µM
- inhibition of BS in the screen [1]: inhibitor with a decrease in activity comparable to that observed for dAH
- level of MDTB intermediate relative to control ([1]; inhibitor 500 μM, 30 min assay): less MDTB than the control sample
